HSF1 activator = increases HSF-1 driven luciferase reporter signal; activation, % at 9 µM; 1.7% of 300,000 active; AID 504408; NIH3T3-HGL HSF-1 luciferase reporter, MG132, 8 h; 100% = twice DMSO control signal;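 active = mean replicate activation of at least 50% with a set share of replicates each reaching 50%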
HSF1 inhib = HSF1 inhibition. NIH3T3-HGL HSE-luciferase, MG132-induced, luminescence 8 h; hits give low values. activity change, negative = inhibition, % at 7.5 µM (by protocol). 0.77% of 300,000 active. AID 2098;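 active = more than half of replicate wells show activity change below -50%, luminescence cut by over half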;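 note: luciferase reports HSF-1 transcriptional activity via heat shock element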
Hep lipid drop = hepatic lipid droplet formation modulation; AML12 mouse hepatocytes, oleate lipid droplets, BODIPY imaging; inhibition, % at 6.5 µM; 0.4% of 240,000 active;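 active = lipid droplet intensity inhibited by at least 50%, with more than 500 cells counted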
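Material: mouse AML12 hepatocyte cell line, fixed after treatment; Timing: compound with oleate, overnight; Technique: high-content imaging of BODIPY-stained droplets and DAPI nuclei; Probe or stimulus: oleate, 100 µM final; Dosing: compound at 6.5 µM only.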
HSP90 refold inh = blocks HSP90-mediated luciferase refolding in reticulocyte lysate. Rabbit reticulocyte lysate, luciferase refolding luminescence, 3 h. 0.91% of 290,000 active. inhibition, % at 5.6 µM;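 active = inhibition above the screen-wide mean plus 3 SD, computed separately per campaign, cut at about 16% in these data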;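 note: inhibitors lower the luminescence because luciferase stays unfolded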
NS3 helicase inh = HCV NS3 helicase inhibition; NS3 helicase DNA unwinding, Cy5 molecular beacon fluorescence; inhibition, % at 10.9 µM; 0.56% of 290,000 active; AID 1800;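 active = inhibition above the mean of all tested compounds plus 3 SD, set per campaign, cut at about 35% in these data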
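Control set: DMSO versus 110 µM thioflavine S; Material: NS3 helicase fragment of HCV; Measured by: Cy5 fluorescence at 0 and 60 min, beacon hairpin quenching; Read-out basis: percent inhibition from t60/t0 fluorescence ratio; Times: reaction time 60 min, 25 °C; Repeats: single replicate; Compound dosing: single dose, 10.9 µM nominal final, DMSO 0.8% final.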
NS3 hel confirm = HCV NS3 helicase inhibition, confirmation assay; shares compounds with NS3 helicase inh; NS3 helicase DNA unwinding, Cy5 molecular beacon fluorescence; inhibition, % at 10.9 µM; 31% of 1,600 active; AID 1943;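 active = inhibition above the mean of all tested compounds plus 3 SD, cutoff set per campaign, cut at about 36% in these data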
FID counter trip = displaces DNA intercalator in HCV helicase counter-screen | shares compounds with NS3 helicase inh | DNA fluorescent intercalator displacement, fluorescence | inhibition, % at 7.9 µM | 4% of 1,600 active; in the data active = inhibition above about 37%;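 note: higher means more displacement of ethidium bromide from the DNA hairpin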
FID counter DR = DNA intercalator displacement in dose response | shares compounds with NS3 helicase inh | fluorescent intercalator displacement from DNA, fluorescence | IC50, µM | 120 tested, under 10 active | AID 2172; call rule not given here
Hits are given with their value; - = inactive; ? = inconclusive; . = no result shown. Compounds with a hit are over-represented: about 3.8% of the library has one in this group of screens.

SMILES	HSF1 activator	HSF1 inhib	Hep lipid drop	HSP90 refold inh	NS3 helicase inh	NS3 hel confirm	FID counter trip	others
CC1CCCCN1C(=O)Cn1cc(C(=O)c2ccco2)c2ccccc21 (centres undefined)	-	-	-	-	38.3	-	-
COCCOC(=O)C1=C(C)NC(=O)NC1c1ccc(-c2cc(Cl)ccc2Cl)o1 (centres undefined)	-	-	-	-	43	-	-
Cc1ccc(C)c2[nH]c(=O)c(C(c3nnnn3Cc3ccco3)N3CCc4ccccc4C3)cc12 (centres undefined)	-	-	.	-	39	-	-
CC(C)C(C(=O)O)N1C(=O)/C(=C/C=C/c2ccco2)SC1=S (centres undefined)	-	-	.	-	44	78	-
CSc1ccc(NC(=O)Nc2ccc(C(=O)NCC(=O)O)cc2)cc1	-	-	-	-	-	-	-
O=S(=O)([N-]c1nc2ccccc2nc1-n1cc[n+](Cc2ccccc2)c1)c1ccc(Cl)cc1	-	-	-	-	36.8	-	-
CCOc1ccccc1-c1c2cc(O)c(=O)cc-2oc2cc(O)c(O)cc12	.	.	-	-	52	94	-
CC1Sc2ccc(S(=O)(=O)CCC(=O)NC3CCCCC3C)cc2NC1=O (centres undefined)	-	-	-	-	-	.	.
COc1ccc(CNc2cccc3[nH]c(C(F)(F)F)nc23)cc1OC	-	-	-	-	42	-	-
O=C(NC1CCCC1)C1CCN(C(=O)c2ccc(-c3ccccc3)cc2)CC1	-	-	-	-	-	.	.
CCOC1=C/C(=C/c2c(N)n3nc(-c4ccccc4)sc3nc2=O)C=CC1=O	-	-	-	-	-	.	.
CCCCC1(C)OC(=O)C(=Cc2ccc(-c3ccc(Cl)c(C(=O)O)c3)o2)C(=O)O1 (centres undefined)	-	-	-	-	67	77	-
COc1ccc(NC(=S)c2ccncc2)cc1	-	-	-	-	-	.	.
COC(=O)c1cn(NC(=O)CC2CCCCC2)c(=O)c2ccccc12	-	-	-	-	-	.	.
CC1CC/C(=C\c2ccc3c(c2)OCO3)C(=O)/C1=C/c1ccc2c(c1)OCO2 (centres undefined)	87.1	-	.	-	37.6	-	-
COc1ccc(OC)c(CNC(=O)C2CCC(=O)N(CCCN3CCCC3=O)C2)c1 (centres undefined)	-	-	-	-	-	.	.
Cc1cc(-c2nc3c4c5c(sc4[nH]c(=O)n3n2)CCC5)c(C)o1	-	-	-	-	41	76	-
O=C1c2ccccc2CN1c1ccccc1	-	-	-	-	-	.	.
O=[N+]([O-])c1ccc(N2CCOCC2)cc1NCc1ccccc1	.	.	.	-	-	.	.
O=c1c2ccccc2oc2cc(OCc3cccc(F)c3)cc(O)c12	-	-	-	-	37	-	-
CC(/C=N/NC(=O)Cc1cc(=O)[nH][nH]1)=C\c1ccccc1	-	-	.	-	39.4	-	-
CCNC(=S)Nc1ccc(Oc2ccccc2)cc1	-	-	.	-	-	.	.
CCOC(=O)C1(Cc2cccc(Cl)c2)CCCN(C(=O)c2ccoc2C)C1 (centres undefined)	-	-	-	-	44	-	-
COc1ccc2[nH]c3c(=O)n(CCCC(=O)NC4CCCCC4C)c(=S)[nH]c3c2c1 (centres undefined)	-	-	-	-	41.6	39.7	-	FID counter DR=-
CCOC(=O)c1c(CC(C)C)csc1NC(=O)c1ccccc1C(=O)O	-	-	-	-	50	71	-
SMILES	HSF1 activator	HSF1 inhib	Hep lipid drop	HSP90 refold inh	NS3 helicase inh	NS3 hel confirm	FID counter trip	others
O=C(O)c1ccc(-n2nc(C(F)(F)F)c3c2-c2ccoc2CC3)cc1	-	-	-	-	37	51	-
CCOC(=O)NC1=NCC(C)S1 (centres undefined)	-	-	-	-	-	.	.
O=C(CNc1cccc(F)c1)N1CCc2ccccc2C1	-	-	.	-	-	.	.
CC(=O)N1CCN(C(=O)c2ccc(C(=O)c3ccccc3)cc2)CC1	-	-	-	-	-	.	.
CCOC(=O)C1CCN(Cc2cc(=O)oc3c(C)c(C)ccc23)CC1	-	-	-	-	-	.	.
NC(=O)NCCCC(=O)NCC(c1ccccc1Cl)c1c[nH]c2ccccc12 (centres undefined)	-	-	.	-	-	.	.
CCn1cc(C2CC(=O)NC2=O)c2ccccc21 (centres undefined)	-	-	-	-	-	.	.
Cc1cccc(Nc2nnc(SC/C(O)=C(\C#N)c3nc4ccccc4[nH]3)s2)c1C	-	-	-	-	48	-	-
Cc1noc(C)c1C(=O)Nc1cccc2ncccc12	-	-	-	-	-	.	.
Cn1cc(C=C2C(=O)CC(C)(C)CC2=O)c2ccccc21	-	-	-	-	38	-	-
O=C(NCc1cccc(Cl)c1)C1CCC(=O)N(CCCN2CCCC2=O)C1 (centres undefined)	-	-	-	-	-	.	.
Cc1cccc(-n2ncc3c(NCc4cccnc4)ncnc32)c1	-	-	-	.	.	.	.
N#CC1=C(N)Oc2c(O)cc3ccccc3c2C1c1ccsc1 (centres undefined)	71.4	-	-	-	38.0	-	-
Cc1ccc(C(=O)C(C)OC(=O)CCN2C(=O)C3C4C=CC(C5CC45)C3C2=O)cc1 (centres undefined)	-	-	-	-	-	.	.
Cc1ccc(NC(=O)COC(=O)COc2cccc3c2OC(C)(C)C3)cc1S(=O)(=O)N1CCOCC1	-	-	.	.	.	.	.
COc1ccc(CN(CCNC(=O)CCCCC(=O)NCCN(Cc2ccc(OC)cc2)C(C)C)C(C)C)cc1	-	-	.	.	.	.	.
COc1ccc(OC)c(C2CC(=O)N3CN(c4ccccc4F)CSC3=C2C#N)c1 (centres undefined)	-	-	.	-	40	66	-	FID counter DR=-
COc1ccc(OC)c(-c2c3cc(O)c(=O)cc-3oc3cc(O)c(O)cc23)c1	.	.	-	-	44	87	-
Cc1ccc(Nc2nc(NCCCN3CCOCC3)nc(N)c2[N+](=O)[O-])cc1C	-	-	-	-	-	.	.
O=C(O)c1cc2nc(-c3cccs3)cc(C(F)(F)F)n2n1	-	-	-	-	39.0	-	-
O=C(NCC1CCCO1)c1cc(S(=O)(=O)N2CCCC2)c(Cl)cc1Cl (centres undefined)	-	-	-	-	83	-	-
Cn1c(=O)c2c(nc(N/N=C/c3cccnc3)n2Cc2ccc(F)cc2)n(C)c1=O	-	-	-	-	-	.	.
CC(=O)C1=C(O)C(=O)N(c2cc(C(C)(C)C)on2)C1c1ccc(Br)cc1 (centres undefined)	-	-	.	-	38	68	-
CC(C)C(=O)N1CCN(c2ccc(NC(=O)c3ccc([N+](=O)[O-])o3)cc2)CC1	?	-	-	-	-	.	.
CCOC(=O)C(NC(=O)Nc1ccccc1)(OCC)C(F)(F)F (centres undefined)	-	-	-	-	-	.	.
COc1cccc(-c2nc3ccccc3s2)c1	-	-	-	-	-	.	.
Oc1ccc(Br)cc1C=Nc1ccc2c3c(cccc13)CC2	-	-	-	-	48.5	-	-
O=C(CN1C(=O)C2C3CCC(C3)C2C1=O)OCC(=O)c1ccc(Br)cc1 (centres undefined)	-	-	-	-	-	.	.
COc1ccc(N2C(=O)C3C(C2=O)C(C(=O)c2ccc(Cl)cc2)N2CCCC32)cc1 (centres undefined)	-	-	-	-	40.3	-	-

Assay outcomes: PubChem, several laboratories
